This is an account of results in the RNAGym collection of RNA variant scans (doi:10.1038/nmeth.2970).

The chains are these.
B1: GFP aptamer (parent)
chain: GCUUCUGGACUGCGAUGGGAGCACGAAACGUCGUGGCGCAAUUGGGUGGGGAAAGUCCUUAAAAGAGGGCCACCACAGAAGC

A value given as a limit tells only on which side of the number the result lay.

As a reminder, the Kd is the free concentration of one partner at which half of the binding sites on the other are occupied at equilibrium, for simple one-to-one binding.

The series covers variants of B1. Nature of the series: HiTS-RAP. The following applies: with EGFP. In short, it runs like this: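 Aptamer DNA templates carrying a T7 promoter and ter site were sequenced on an Illumina GAIIx flowcell, then transcribed in situ by T7 RNA polymerase and halted by GST-Tus (30 minutes, 37°C). Clusters were imaged after 30-minute room-temperature equilibration with EGFP-mOrange at 0.04 nM to 625 nM in fivefold steps. Intensities were decay-corrected, normalised to sequencing intensity and averaged per sequence. Kd came from weighted Hill fits per lane, geometrically averaged over three lanes, with non-rising sequences set to 125 nM.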
Turning to GCUUCUGGACUGCGAUGGGAGCACGAAACGUCGUGGCGCAAUUGGGUGGGGAAGGUCCUUAAAAGAGGGCCACCACAGAAGC [A54G], the dissociation constant (Kd) came to 65.4 nM.

Take GCUUCUGGACUGCGAUGGGAGCACGAAACGUCGUGGCGCAAUUGGGUGGGGAAAUUCCUUAAAAGAGGGCCACCACAGAAGC [G55U]: the Kd was determined as 9.31 nM.

As to GCUUCUGGACUGCGAUGGGAGCACGAAACGUCGUGGCGCAAUUGGGUGGGGAAAAUCCUUAAAAGAGGGCCACCACAGAAGC [G55A], the Kd is not below 125 nM.

As to GCUUCUGGACUGCGAUGGGAGCACGAAACGUCGUGGCGCAAUUGGGUGGGGAAACUCCUUAAAAGAGGGCCACCACAGAAGC [G55C], the Kd was found to be 50.8 nM.

GCUUCUGGACUGCGAUGGGAGCACGAAACGUCGUGGCGCAAUUGGGCGGGGAAAGUCUUUAAAAGAGGGCCACCACAGAAGC [U47C C58U]: the Kd amounted to 2.94 nM.

Turning to GCUUCUGGACUGCGAUGGGAGCACGAAACGUCGUGGCGCAAUCGGGUGGGGAAAGUCCUUAAAAGAGGGCCACCACGGAAGC [U43C A77G], the Kd was 5.23 nM.

As for GCUUCUGGACUGCGAUGGGAGCACGAAACGUCGUGGCGCAAUUGGGUGGGGAAAGUCCUUACAAGAGGGCCACCACAGAAGC [A62C], the Kd was found to be 4 nM.

Consider GCUUCUGGACUGCGAUGGGAGCACGAAACGUCGUGGCGCAAUUGGGUGUGGAAAGUCCUUAAAAGAGGGCCACCACAGAAGC [G49U], for which the Kd came out at 11.1 nM.

With GCUUCUGGACUGCGAUGGGAGCACGAAACGUCGUGGCGCAAUUGGGUGCGGAAAGUCCUUAAAAGAGGGCCACCACAGAAGC [G49C], the Kd turned out to be 57.7 nM.

Regarding GCUUCUGGACUGCGAUGGGAGCACGAAACGUCGUGGCGCAAUUGGGUGAGGAAAGUCCUUAAAAGAGGGCCACCACAGAAGC [G49A], the equilibrium dissociation constant (Kd) came to 21.5 nM.

With GCUUCUGGACUGCGAUGGGAGCACGAAACGUCGUGGCGCAAUUCGGUGGGGAAAGUCCUUAAAAGAGGGCCACCACAGAAGC [G44C], the Kd is 34.8 nM.

In the case of GCUUCUGGACUGCGAUGGGAGCACGAAACGUCGUGGCGCAAUUAGGUGGGGAAAGUCCUUAAAAGAGGGCCACCACAGAAGC [G44A], the Kd is 5.26 nM.

In the case of GCUUCUGGACUGCGAUGGGAGCACGAAACGUCGUGGCGCAAUUUGGUGGGGAAAGUCCUUAAAAGAGGGCCACCACAGAAGC [G44U], the dissociation constant (Kd) was determined as 93.2 nM.

In the case of GCUUCUGGACUGCGAUGGGAGCACGAAACGUCGUGGCGCAAUUGGGUGGGGAAAGUCCAUAAAAGAGGGCCACCACAGAAGC [U59A], the equilibrium dissociation constant (Kd) is 10.1 nM.

As for GCUUCUGGACUGCGAUGGGAGCACGAAACGUCGUGGCGCAAUUGGGUGGGGAAAGUCCCUAAAAGAGGGCCACCACAGAAGC [U59C], the equilibrium dissociation constant (Kd) amounted to 16.6 nM.

As to GCUUCUGGACUGCGAUGGGAGCACGAAACGUCGUGGCGCAAUUGGGUGGGGAAAGUCCGUAAAAGAGGGCCACCACAGAAGC [U59G], the dissociation constant Kd amounted to 6.85 nM.

In the case of GCUUCUGGACUGCGAUGGGAGCACGAAACGUCGUGGCGCAAUUGGGUUGGGAAAGUCCUUAAAAGAGGGCCACCACAGAAGC [G48U], the Kd stood at 21.3 nM.

On to GCUUCUGGACUGCGAUGGGAGCACGAAACGUCGUGGCGCAAUUGGGUCGGGAAAGUCCUUAAAAGAGGGCCACCACAGAAGC [G48C], for which the dissociation constant (Kd) was not below 125 nM.

Take GCUUCUGGACUGCGAUGGGAGCACGAAACGUCGUGGCGCAAUUGGGUAGGGAAAGUCCUUAAAAGAGGGCCACCACAGAAGC [G48A]: the Kd is not below 125 nM.

Turning to GCUUCUGGACUGCGAUGGGAGCACGAAACGUCGUGGCGCAAUUGGGUGGGGAAAGUCUUUAAAAGAGGGCCACUACAGAAGC [C58U C74U], the dissociation constant Kd was 5.94 nM.

For the variant GCUUCUGGACUGCGAUGGGAGCACGAAACGUCGUGGCGCAACUGGGCGGGGAAAGUCCUUAAAAGAGGGCCACCACAGAAGC [U42C U47C], the Kd was 19.6 nM.

GCUUCUGGACUGCGAUGGGAGCACGAAACGUCGUGGCGCAAUUGGGUGGGGAAAGUCCUCAAAAGAGGGCCACCACAGAAGC [U60C]: the Kd turned out to be 16.6 nM.

For the variant GCUUCUGGACUGCGAUGGGAGCACGAAACGUCGUGGCGCAAUUGGGUGGGGAAAGUCCUGAAAAGAGGGCCACCACAGAAGC [U60G], the Kd was found to be 5.38 nM.

In the case of GCUUCUGGACUGCGAUGGGAGCACGAAACGUCGUGGCGCAAUUGGGUGGGGAAAGUCCUAAAAAGAGGGCCACCACAGAAGC [U60A], the Kd worked out at 1.71 nM.

Turning to GCUUCUGGACUGCGAUGGGAGCACGAAACGUCGUGGCGCAAUUGGGUGGUGAAAGUCCUUAAAAGAGGGCCACCACAGAAGC [G50U], the dissociation constant (Kd) came out at 12.3 nM.

For the variant GCUUCUGGACUGCGAUGGGAGCACGAAACGUCGUGGCGCAAUUGGGUGGAGAAAGUCCUUAAAAGAGGGCCACCACAGAAGC [G50A], the dissociation constant Kd was found to be 68 nM.

Regarding GCUUCUGGACUGCGAUGGGAGCACGAAACGUCGUGGCGCAAUUGGGUGGCGAAAGUCCUUAAAAGAGGGCCACCACAGAAGC [G50C], the dissociation constant (Kd) turned out to be 67.7 nM.

As to GCUUCUGGACUGCGAUGGGAGCACGAAACGUCGUGGCGCAAUUGGGCGGGGAAAGUCCUUAAAAGAGGGCCAUCACAGAAGC [U47C C73U], the equilibrium dissociation constant (Kd) worked out at 44.3 nM.

In the case of GCUUCUGGACUGCGAUGGGAGCACGAAACGUCGUGGCGCAAUUGGGUGGGGAAAGUCUUUAAAAGAGGGCCAUCACAGAAGC [C58U C73U], the Kd came out at 0.976 nM.

As to GCUUCUGGACUGCGAUGGGAGCACGAAACGUCGUGGCGCAAUUGGGUGGGGAAAGUCUUUAAAAGAGGGUCACCACAGAAGC [C58U C70U], the Kd is 4.84 nM.

Regarding GCUUCUGGACUGCGAUGGGAGCACGAAACGUCGUGGCGCAAUUGGGCGGGGAAAGUCCUUAAAAGAGGGCCACCACAGGAGC [U47C A79G], the Kd was 62.1 nM.

Take GCUUCUGGACUGCGAUGGGAGCACGAAACGUCGUGGCGCAAUUGGGUGGGGAAAGUCCUUUAAAGAGGGCCACCACAGAAGC [A61U]: the Kd came to 4.9 nM.

In the case of GCUUCUGGACUGCGAUGGGAGCACGAAACGUCGUGGCGCAAUUGGGUGGGGAAAGUCCUUCAAAGAGGGCCACCACAGAAGC [A61C], the Kd was found to be 5.03 nM.

Regarding GCUUCUGGACUGCGAUGGGAGCACGAAACGUCGUGGCGCAAUUGGGUGGGGAAAGUCCUUGAAAGAGGGCCACCACAGAAGC [A61G], the equilibrium dissociation constant (Kd) turned out to be 3.47 nM.
